pIC50: −log10 of the molar value.

Test [1] has as its target Serine/threonine-protein kinase B-raf (Homo sapiens, UniProt P15056, V600E). Briefly: Inhibition of B-Raf V600E mutant-mediated ERK phosphorylation in human WM266.4 cells by ELISA. It counts as cell-based. The method, boiled down: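 Phospho-ERK1/2 levels in WM266.4 melanoma cells were measured with an ELISA kit, run as the manufacturer instructs.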
(An ELISA detects its analyte on a solid surface through an enzyme-linked reagent.)

A short description of test [2]: Inhibition of mouse full length GST-tagged B-Raf V600E mutant-mediated human MEK1 phosphorylation after 1 hr preincubation.
Test [3] in a line: Growth inhibition of human WM266.4 cells expressing B-Raf V600E mutant after 24 hrs by MTT assay. The note with it: WM 266-4, 24 h. The format is functional. The method, boiled down: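 MTT growth assay. Cells were plated, then returned to the incubator for 24 h to reattach before treatment. Compounds were made up at 20 mM in DMSO (stock), diluted in culture medium to […], and tested over 10 threefold serial dilutions. GI50 was reported from three separate experiments, or from two for some entries.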
In general terms: Tetrazolium assays rely on reduction of a dye to a coloured formazan, in cell work by metabolically active cells.

Chain of Serine/threonine-protein kinase B-raf (P15056 2-766 V600E limits assumed): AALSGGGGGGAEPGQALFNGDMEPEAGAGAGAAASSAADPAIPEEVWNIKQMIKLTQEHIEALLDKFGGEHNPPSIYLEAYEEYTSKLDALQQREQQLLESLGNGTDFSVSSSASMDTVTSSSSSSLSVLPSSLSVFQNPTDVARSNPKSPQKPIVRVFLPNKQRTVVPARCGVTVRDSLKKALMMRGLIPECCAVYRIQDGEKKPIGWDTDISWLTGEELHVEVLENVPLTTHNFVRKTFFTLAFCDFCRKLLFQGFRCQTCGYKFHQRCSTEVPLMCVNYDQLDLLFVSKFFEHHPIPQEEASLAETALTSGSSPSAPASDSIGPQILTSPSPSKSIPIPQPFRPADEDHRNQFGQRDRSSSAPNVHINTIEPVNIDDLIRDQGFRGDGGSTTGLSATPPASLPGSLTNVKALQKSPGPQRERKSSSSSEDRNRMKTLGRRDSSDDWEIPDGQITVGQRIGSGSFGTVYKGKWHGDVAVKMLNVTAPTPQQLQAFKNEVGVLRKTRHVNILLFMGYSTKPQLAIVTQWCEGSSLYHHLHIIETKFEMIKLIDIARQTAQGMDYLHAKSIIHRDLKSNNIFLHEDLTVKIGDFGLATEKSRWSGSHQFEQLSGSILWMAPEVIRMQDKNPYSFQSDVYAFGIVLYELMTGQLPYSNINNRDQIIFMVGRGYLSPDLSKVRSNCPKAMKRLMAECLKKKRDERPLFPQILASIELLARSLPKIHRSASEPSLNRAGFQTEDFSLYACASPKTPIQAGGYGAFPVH

The pIC50 is the negative decadic logarithm of the IC50, by convention in mol/L. A higher pIC50 goes with a low IC50. For `O=C(/C(=C\c1ccc(F)cc1)S(=O)(=O)Cc1ccccc1)c1ccc(Cl)cc1`, the pIC50 in test [1] was 5.75.
Still for that read-out and setting: under `O=C(/C(=C\c1ccc([N+](=O)[O-])cc1)S(=O)(=O)Cc1ccccc1)c1ccc(Cl)cc1` stands 5.91.
`Cc1ccc(N2C(=O)c3ccccc3SC2c2cc(Br)ccc2O)cc1` (centres undefined) gave a pIC50 in test [2] of less than 4.60.
In turn, `O=c1cc(-c2ccc3c(c2)OCCO3)oc2cc(CCCN3CCCC3)cc(O)c12` had a negative-log IC50 (pIC50) in test [2] of 4.97.
The molecule `O=C(/C(=C\c1ccc([N+](=O)[O-])cc1)S(=O)(=O)Cc1ccccc1)c1ccccc1` showed a pIC50 in test [1] of 5.86.
Regarding `O=C1c2ccccc2SC(c2cc(Br)ccc2O)N1c1ccc(C(F)(F)F)cc1` (centres undefined), the negative-log IC50 (pIC50) in test [2] is less than 4.60.
Same read-out and setting: under `Cc1ccc(N(Cc2cc(Cl)cc(Cl)c2O)CN(N=O)c2ccccc2)cc1` stands 5.06.
The term GI50 denotes the concentration giving 50% growth inhibition. The low end stands for more potent growth inhibition, the high end for less potent growth inhibition. `CNC(=O)c1cc(Oc2ccc(NC(=O)Nc3ccc(Cl)c(C(F)(F)F)c3)cc2)ccn1` [SORAFENIB] gave a concentration for 50% growth inhibition (GI50) in test [3] of 8.3 µM. The molecule also gave a pIC50 in test [2] of 7.22.

Values taken from ChEMBL document CHEMBL1949577, “Design, synthesis and biological evaluation of novel (E)-α-benzylsulfonyl chalcone derivatives as potential BRAF inhibitors” (Eur J Med Chem, 2012).
